# Screening data deposited in PubChem BioAssay by several laboratories.
# XiGFP reactiv – activators of X-chromosome reactivation in mouse fibroblasts; activation, % at 7.58 µM; XiGFP mouse fibroblasts, % GFP-positive cells imaging, 3 d; cells co-treated with 5-aza-dC sensitizer; scaled so ellipticine positive control = 100%; 360,000 compounds, 0.055% hits; AID 743238;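 active means mean normalized replicate activation at least 10% and every replicate at or above 10%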;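 further: 0% = median of on-plate neutral control wells and 100% = ellipticine 6 µM median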
#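 Material: XiGFP fibroblasts, SV40-immortalized. Buffer or medium: DMEM plus 5-aza-dC sensitizer. Compound: single concentration per compound, delivered by pin transfer. Times: 3 days compound exposure. Controls: ellipticine 6 µM.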
# aDG glyco up – increases alpha dystroglycan glycosylation; 360,000 compounds, 0.22% hits; AID 624168; Pro5-aDG cells, alpha-DG glycosylation AlphaScreen (IIH6); 0% Pro5, 100% B10-LARGE cell signal; activation, % at 10 µM;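 active means activation of at least 8% versus controls, or a plate z-score of at least 8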;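 further: Pro5 are CHO cells carrying HIG-tagged alpha-DG that lacks glycosylation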
# HNF4A DNA FP – change in binding of human HNF4 alpha to DNA. 360,000 compounds, 0.3% hits. AID 1224865. HNF4a-FITC DNA binding, fluorescence polarization, 1 h. P41235. activity change, % at 10 µM; in the data active means activity change above about 30%, passing the limit was not always enough
# CSN inh – blocks human CSN-mediated cullin deneddylation; Purified CSN, SCF-Nedd8-OG deneddylation, fluorescence polarization; inhibition, % at 12.5 µM; 360,000 compounds, 0.38% hits; Q92905;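 active means pattern-corrected inhibition above about 35%, with an unprinted fluorescence ratio check between 0.5 and 1.5, limit read from the data, passing the limit was not always enough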;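 further: 0% = enzyme with substrate and 100% = substrate without enzyme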
#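 Detection – fluorescence polarization · System – HEK293T-derived human Csn5 enzyme · Controls – substrate-only high control, full reaction low control · Timing – 90 min, room temperature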
# TPT1 inhibitor – C. albicans TPT1 enzyme inhibition | recombinant caTPT1, FP RNA substrate dephosphorylation | inhibition, % at 5 µM | 300,000 compounds, 0.81% hits | AID 1962;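 active means inhibition above the mean of all tested compounds plus 3 SD, set per screening campaign, cut at about 24% in these data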;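 further: plate controls were DMSO alone for no effect and ferristatin control at 100 nM for full effect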
# Rpn11 block – Rpn11 (human) deubiquitinase inhibition | human 26S proteasome, Ub4-pepOG fluorescence polarization; 20S core pre-blocked with epoxomicin | O00487 | inhibition, % at 20 µM | 360,000 compounds, 0.59% hits;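 active means inhibition at 20 µM, scaled to each plate's controls, above about 33%, limit read from the data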
# Target sequence (O00487 whole entry, looked up): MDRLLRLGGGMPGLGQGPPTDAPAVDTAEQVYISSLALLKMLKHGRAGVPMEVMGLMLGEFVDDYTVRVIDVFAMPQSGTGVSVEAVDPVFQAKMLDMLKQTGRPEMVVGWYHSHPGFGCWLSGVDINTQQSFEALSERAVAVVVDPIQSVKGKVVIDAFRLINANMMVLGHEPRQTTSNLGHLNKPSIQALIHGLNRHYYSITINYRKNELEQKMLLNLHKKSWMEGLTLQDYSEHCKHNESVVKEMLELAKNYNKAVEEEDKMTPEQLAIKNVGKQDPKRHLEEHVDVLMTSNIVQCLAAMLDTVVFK
# caTPT1 confirm – confirmation of Candida albicans TPT1 inhibitors; shares compounds with TPT1 inhibitor; recombinant caTPT1, fluorescence polarization, RNase T1 coupled; inhibition, % at 5 µM; 2,400 compounds, 74% hits; AID 2149;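 active means inhibition above the primary screen limit, the mean inhibition of all tested compounds plus 3 SD, cut at about 25% in these data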
# RNase T1 inh – counter-screen for TPT1 inhibitors: inhibitors of Aspergillus oryzae RNase T1; shares compounds with TPT1 inhibitor; inhibition, % at 5 µM; 2,400 compounds, 83% hits; RNase T1 cleavage, fluorescence polarization, 1536-well; AID 2153;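 active means inhibition above the solvent-only control well mean plus 3 SD, limit set per screening run, cut at about 23% in these data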;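 further: plate controls were DMSO wells with enzyme for no effect and wells without RNase T1 for full effect; inhibitors block cleavage so intact labeled substrate keeps polarization high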
# Target sequence (P00651 whole entry, looked up): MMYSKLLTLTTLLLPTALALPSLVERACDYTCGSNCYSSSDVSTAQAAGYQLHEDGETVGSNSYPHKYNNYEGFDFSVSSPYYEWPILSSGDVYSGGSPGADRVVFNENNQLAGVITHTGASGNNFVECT
# Starred values were filed as active, the others as inactive; · = no result shown; + = active, no number. The list is not random: actives were taken first. Their share in the collection is about 1.3%.
SMILES,XiGFP reactiv,aDG glyco up,HNF4A DNA FP,CSN inh,TPT1 inhibitor,Rpn11 block,caTPT1 confirm,RNase T1 inh
CCCN1CCC2(CC1)C(C#N)=C(N)Oc1c2sc2nc(C)cc(C)c12,·,0.4,1.2,-2.0,24.1*,6.5,19.3,27.4*
O=C(C[n+]1cccc2ccccc21)c1ccc([N+](=O)[O-])cc1,0.0,0.7,2.9,-1.4,31.7*,3.5,8.5,10.3
CCN1C/C(=C/c2ccc(N3CCOCC3)cc2)C(=O)/C(=C/c2ccc(N3CCOCC3)cc2)C1,2.5,-0.5,0.7,33.3,98.7*,·,97.4*,93.1*
CN(C)C(=O)C[C@@H]1C=C[C@@H](NS(=O)(=O)c2ccccc2)[C@H](CO)O1,-0.1,·,·,·,·,·,·,·
O=C(NC1CCCC1)[C@H]1[C@H](CO)[C@H]2Cn3c(ccc(-c4ccncc4)c3=O)[C@H]2N1CC1CC1,0.3,·,·,·,·,·,·,·
COCCNC(=O)c1cc2c(c(-c3cccc(-c4cccc(F)c4)c3)n1)[C@H](CCO)N(S(=O)C(C)(C)C)C2 (stereo partly specified),0.0,·,·,·,·,·,·,·
CC1(C)CC(=O)C(C=Nc2cc(C(=O)c3ccccc3)ccc2N)=C(O)C1,0.0,0.1,31.1,29.4,27.5*,·,7.4,11.9
CN1CCc2c(sc3c2C(=O)NC(c2ccccc2)N3)C1 (stereo unspecified),-0.2,0.0,-0.8,5.8,27.3*,17.0,31.2*,44.5*
C[C@@H]1CC=CC[C@H](c2cccc(Cl)c2)NC(=O)[C@H](C)N(C)C(=O)c2ccccc2O1 (mixture of isomers),0.0,·,·,·,·,·,·,·
CCc1ccc(-c2cc(C(=O)Nc3c(C)n(C)n(-c4ccccc4)c3=O)c3ccccc3n2)s1,·,-0.4,18.9,7.2,25.3*,22.7,32.7*,42.8*
CO[C@H]1CC[C@@H]2CCN(C)C(=O)[C@@H](C)N(C)C(=O)c3cccc(C#N)c3OC[C@H]1O2,0.0,·,·,·,·,·,·,·
O=c1/c(=C/c2ccc(O)cc2)sc2n1CCCN=2,·,-0.7,-1.7,1.6,-1.1,-1.9,·,·
Cn1cccc1/C=C1\CCC/C(=C\c2cccn2C)C1=O,·,-0.5,146.1,-0.3,192.4*,·,194.4*,171.3*
COc1ccc(-c2ccc(-c3noc(-c4cccs4)n3)c(OC)n2)cc1,·,0.2,24.8,10.2,26.1*,·,28.3*,38.6*
CCN1C(=O)c2cccc3c(NS(=O)(=O)c4ccc(NC(C)=O)cc4)ccc1c23,·,-0.3,-5.3,-3.7,-1.8,-2.2,·,·
CC(=O)Nc1ccc2c(c1)CC(=O)N(C)C[C@@H](C)[C@@H](CN(C)C)O2,0.4,·,·,·,·,·,·,·
Clc1ccc(C2=NN(c3ccccc3)C(c3ccco3)C2)cc1 (stereo unspecified),-0.1,0.9,-2.2,-7.0,3.3,-2.3,·,·
COC(=O)CSc1nc(N)c2c3c(sc2n1)C(c1ccccc1)SC(c1ccccc1)C3 (stereo unspecified),·,-0.5,24.7,24.8,72.2*,·,22.4,31.4*
COc1ccc2c(c1)c(/C=C/c1cc[n+](C)cc1)cn2C,0.3,-0.2,127.2,73.9*,72.2*,·,87.7*,90.7*
C[C@H]1CN([C@@H](C)CO)C(=O)c2cc(NC(=O)CCCN(C)C)ccc2O[C@H]1CN(C)C(=O)Nc1cccc2ccccc12,-0.5,·,·,·,·,·,·,·
O=C(NCCc1c[nH]c2ccccc12)C(=O)NCC(c1ccco1)N1CCN(c2ccccc2F)CC1 (stereo unspecified),·,1.5,1.7,-3.7,50.8*,0.7,1.8,5.4
CS(=O)(=O)Nc1ccc2c(c1)[C@@H]1C[C@@H](CC(=O)NCc3ccc(Oc4ccccc4)cc3)O[C@@H](CO)[C@@H]1O2,0.5,·,·,·,·,·,·,·
COc1ccc(OC)c(/C=C2\SC(=S)N(Cc3cccnc3)C2=O)c1,0.2,0.2,71.3,50.7,65.4*,-66.7,68.5*,77.5*
O=C(Nc1ccccc1F)N[C@@H]1CC[C@@H](CCNC(=O)C2CC2)O[C@@H]1CO,0.2,·,·,·,·,·,·,·
C[C@H](CO)N1C[C@H](C)[C@H](CN(C)S(=O)(=O)c2ccccc2F)Oc2cc(C#Cc3cccc(F)c3)ccc2S1(=O)=O,0.0,·,·,·,·,·,·,·
SMILES,XiGFP reactiv,aDG glyco up,HNF4A DNA FP,CSN inh,TPT1 inhibitor,Rpn11 block,caTPT1 confirm,RNase T1 inh
CN1C/C(=C\c2ccc(N3CCOCC3)cc2)C(=O)/C(=C/c2ccc(N3CCOCC3)cc2)C1,·,0.1,5.7,13.3,62.8*,·,89.3*,94.4*
CCc1nnc(NS(=O)(=O)c2ccc(Nc3ccc([N+](=O)[O-])c4nonc34)cc2)s1,0.0,-0.3,38.2*,2.1,27.4*,38.8,32.8*,49.3*
C[C@@H]1CCCCO[C@H](CN(C)C(=O)c2ccccc2)[C@@H](C)CN([C@@H](C)CO)C(=O)c2cc(NC(=O)Nc3ccccc3)ccc2O1,0.0,·,·,·,·,·,·,·
CCCN(CC(=O)Nc1ccccc1Br)CC(=O)Nc1ccc(F)c(F)c1F,0.4,0.2,0.5,-5.9,-0.6,1.1,·,·
Cc1noc(C)c1NC(=O)Nc1cccc2c1O[C@H](CN(C)S(=O)(=O)c1cccs1)[C@@H](C)CN([C@@H](C)CO)C2=O,-1.2,·,·,·,·,·,·,·
Cc1ccc(NC(=O)c2cc(S(=O)(=O)N3CCOCC3)c(Br)s2)cc1,0.0,0.5,2.4,-12.6,29.4*,-0.2,0.1,2.7
CCOC(=O)C1=C(C)NC(=O)NC1c1ccc(NC(C)=O)cc1 (stereo unspecified),·,0.0,5.7,0.2,2.0,3.8,·,·
COc1ccc(/C(C)=N/NC(=O)c2nnn(-c3nonc3N)c2-c2cccs2)cc1,0.1,-0.2,2.5,-1.2,-1.4,-0.1,·,·
N#Cc1c(NC(=O)CSc2nnc(-c3ccncc3)n2CC2CCCO2)sc2c1CCCC2 (stereo unspecified),·,0.2,1.5,1.2,115.1*,-2.0,5.3,7.1
Cn1cc(C2=C(c3ccc(Cl)cc3Cl)C(=O)NC2=O)c2ccccc21,58.5*,-0.1,72.3,-74.0,81.2*,·,92.3*,94.7*
Cc1cc(C)c2c(c1)NC(C(=O)O)C1CC=CC21 (stereo unspecified),0.0,0.7,-40.0,28.4,16.5,-20.4,·,·
O=C1S/C(=C\c2ccc(N3CCOCC3)o2)C(=O)N1Cc1c(F)cccc1Cl,·,-0.1,138.1,-28.7,147.5*,·,189.6*,173.7*
C=CCn1c(SCc2nc3sc(C(=O)O)c(C)c3c(=O)[nH]2)nnc1-c1ccc(F)cc1,0.1,0.0,1.5,3.4,-0.9,-3.1,·,·
Cc1noc(NS(=O)(=O)c2ccc(N/C=C\C(=O)c3ccc(Br)cc3)cc2)c1C,-0.1,-0.1,3.3,2.0,2.2,-6.5,·,·
COc1ccc(O)c(/C=C2/SC(=S)N(Cc3ccccc3)C2=O)c1,0.0,0.2,108.5,85.8,93.2*,·,103.8*,102.8*
CCOc1ccc(Cn2c(O)cc(=O)[nH]c2=O)cc1,·,-0.2,0.6,13.6,39.3*,14.3,19.3,24.3*
